Calls of active or inactive are those of the source.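 The calls were made as follows, unless noted: active = current rise at least 3 SD above the untreated control mean in each of two repeat wells; inactive = the rest.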

A short description of assay [1]: thallium flux activation in parental CHO cells, counter-screen for KCNQ1 potentiator project (AID 493006;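 active = duplicate-averaged activation above buffer control mean plus 5 SD of those controls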;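 as to activation: fluorescence ratio of max minus min over baseline after K+ and Tl+ depolarization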). The settings on record: parental CHO-K1 cells, FluxOR thallium flux, at 10 µM; stronger effect = higher value. In outline: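 Material: untransfected host CHO-K1 cells with FluxOR thallium dye. Timing: overnight 37 °C plating, 90 min RT dye, 20 min compound. Detection: kinetic FluxOR fluorescence, 10 s baseline, 110 s after stimulus. Read-out basis: max-minus-min fluorescence over baseline, percent of buffer-to-R-L3 span. Replicates: duplicate wells per compound, percent values averaged.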

Assay [2] has as its target Potassium voltage-gated channel subfamily KQT member 1 (Homo sapiens) (UniProt P51787). Briefly: KCNQ1 potassium channel potentiators, confirmation, FluxOR thallium flux, CHO cells, duplicates (AID 493007;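 active = potentiation averaged over duplicate wells exceeding buffer-only control mean by more than 3 SD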;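 as to outcome: cells depolarized by a potassium plus thallium sulfate stimulus after compound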). As to conditions: KCNQ1 cell line, FluxOR thallium flux fluorescence, at 10 µM; stronger effect = higher value, % of reference activator effect, buffer zero. Put shortly: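 Test system – KCNQ1-expressing CHO cell line · Incubation – FluxOR dye loading 90 min, compound exposure 20 min, room temperature · Detection – FluxOR Tl+ flux fluorescence, 10 s baseline plus 110 s recording · Controls – buffer-only wells as 0% and R-L3 activator as 100%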

The target of assay [3] is Potassium voltage-gated channel subfamily KQT member 2 (Rattus norvegicus) (UniProt O88943). Briefly: rat KCNQ2 channel potentiation, selectivity assay for KCNQ1 potentiator project, KCNQ2-CHO-K1 cells (AID 493009;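 active = mean duplicate potentiation above the buffer control mean plus 5 SD of buffer wells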;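 also: assay conditions were tuned for KCNQ1 rather than KCNQ2 modulators; signal is max minus min fluorescence divided by baseline after thallium stimulus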). As to conditions: FluxOR thallium flux fluorescence, at 10 µM; stronger effect = higher value, scaled: buffer 0, activator control 100.
Sequence of Potassium voltage-gated channel subfamily KQT member 2 (Rattus norvegicus) (O88943 whole entry, looked up): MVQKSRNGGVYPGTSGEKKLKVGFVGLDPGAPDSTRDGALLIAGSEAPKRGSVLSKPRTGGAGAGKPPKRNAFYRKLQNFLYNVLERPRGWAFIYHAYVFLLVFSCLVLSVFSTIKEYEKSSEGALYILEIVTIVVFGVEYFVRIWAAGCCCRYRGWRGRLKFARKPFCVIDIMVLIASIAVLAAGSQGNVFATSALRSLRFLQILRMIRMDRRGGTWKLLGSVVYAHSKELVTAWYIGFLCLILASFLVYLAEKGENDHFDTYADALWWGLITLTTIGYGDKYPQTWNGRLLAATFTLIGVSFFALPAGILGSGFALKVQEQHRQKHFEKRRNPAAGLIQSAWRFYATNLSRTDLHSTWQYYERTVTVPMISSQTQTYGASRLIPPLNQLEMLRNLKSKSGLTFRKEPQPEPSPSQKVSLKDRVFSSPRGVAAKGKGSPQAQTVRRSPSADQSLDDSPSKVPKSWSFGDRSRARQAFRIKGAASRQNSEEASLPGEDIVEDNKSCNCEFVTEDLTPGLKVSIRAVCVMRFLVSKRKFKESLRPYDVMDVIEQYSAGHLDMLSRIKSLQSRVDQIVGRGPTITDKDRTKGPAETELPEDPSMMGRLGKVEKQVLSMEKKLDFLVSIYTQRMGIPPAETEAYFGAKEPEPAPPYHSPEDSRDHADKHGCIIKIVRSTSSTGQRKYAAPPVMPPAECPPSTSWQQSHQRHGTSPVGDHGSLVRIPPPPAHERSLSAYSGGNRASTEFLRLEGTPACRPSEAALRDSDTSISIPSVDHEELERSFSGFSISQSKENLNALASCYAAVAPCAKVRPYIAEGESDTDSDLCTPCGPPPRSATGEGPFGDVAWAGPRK
For assay [4], the target named is Potassium voltage-gated channel subfamily KQT member 1 (Homo sapiens) (UniProt P51787). Briefly: KCNQ1 channel current potentiators, confirmation, orthogonal assay for KCNQ1 potentiator project, IonWorks patch clamp, KCNQ1-CHO cells (AID 493184). As to conditions: automated patch clamp current, at 10 µM; stronger effect = higher value. Put shortly:
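Read-out: Percent current increase versus pre-compound level | Assay system: CHO cells carrying KCNQ1 | Measured by: Automated perforated-patch electrophysiology | Medium: External bath solution at pH 7.4 | Dosing: One dose, 10 µM final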

Sequence of Potassium voltage-gated channel subfamily KQT member 1 (Homo sapiens) (P51787 whole entry, looked up): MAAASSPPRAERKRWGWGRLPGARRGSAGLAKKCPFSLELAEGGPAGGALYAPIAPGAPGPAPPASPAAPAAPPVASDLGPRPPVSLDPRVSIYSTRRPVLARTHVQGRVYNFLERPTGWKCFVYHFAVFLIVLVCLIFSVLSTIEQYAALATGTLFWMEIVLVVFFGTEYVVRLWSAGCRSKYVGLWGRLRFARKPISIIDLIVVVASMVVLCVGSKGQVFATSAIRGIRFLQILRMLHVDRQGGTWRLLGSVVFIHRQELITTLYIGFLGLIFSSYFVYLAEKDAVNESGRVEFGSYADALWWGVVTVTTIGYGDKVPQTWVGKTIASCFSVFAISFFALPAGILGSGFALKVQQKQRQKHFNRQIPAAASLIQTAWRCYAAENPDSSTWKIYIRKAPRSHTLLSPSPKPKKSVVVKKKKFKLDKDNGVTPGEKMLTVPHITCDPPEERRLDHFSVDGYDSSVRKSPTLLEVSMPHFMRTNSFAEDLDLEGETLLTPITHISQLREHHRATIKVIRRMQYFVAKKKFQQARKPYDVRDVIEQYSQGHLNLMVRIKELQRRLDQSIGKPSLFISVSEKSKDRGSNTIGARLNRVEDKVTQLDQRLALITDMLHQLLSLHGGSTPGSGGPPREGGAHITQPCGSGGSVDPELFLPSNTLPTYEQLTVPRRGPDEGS

Consider `CCCCN1CNC(=S)N(c2ccccc2OCC)C1`, for which the result in assay [1], in assay [2], in assay [3] and in assay [4] was inactive.

On to `COc1ccc2[nH]c3c(c2c1)CCNC3C1CC=C(C)CC1` (configuration not stated), for which the result in assay [1], in assay [2], in assay [3] and in assay [4] was inactive.

As for `CC1CCc2sc3nc(N4CCN(CCO)CC4)n4ncnc4c3c2C1` (configuration not stated), the activation in assay [1] is 510% (active). For the same compound, the potentiation in assay [2] was 200% (active); in assay [3], 500% (active). Further, the result in assay [4] was inactive.

Regarding `Cc1c(Cl)cccc1NC(=O)Cn1c(CCC(=O)O)ccc1-c1ccccc1`, the result in assay [1], in assay [2], in assay [3] and in assay [4] was inactive.

With `CC(=O)OCC(=O)[C@@]1(OC(C)=O)[C@@H](C)C[C@H]2[C@@H]3C[C@H](F)C4=CC(=O)C=C[C@]4(C)[C@@]3(F)[C@@H](O)C[C@@]21C`, the outcome in assay [1], in assay [2], in assay [3] and in assay [4] was inactive.

Turning to `O=C1CCC(c2ccc(-n3ccnc3)cc2)=NN1`, the result in assay [1], in assay [2], in assay [3] and in assay [4] was inactive.

For `O=C(Nc1ccc(N2CCCCC2)cc1)c1cccnc1Cl`, the result in assay [1], in assay [2], in assay [3] and in assay [4] was inactive.

On to `CCOc1ccccc1NC(=O)C(=O)CC(=O)c1ccc(OC)cc1`, for which, in assay [1], the activation is 164% (active). The results for the potentiation in assay [2] and in assay [3] were 64.5% (active) and 216% (active), respectively. Moreover, the outcome in assay [4] was inactive.

For the compound `COc1ccc(/C=N/NC(=O)c2[nH]nc3c2CCc2ccccc2-3)cc1OC`, the activation in assay [1] is 240% (active). In addition, the potentiation in assay [2] is 85% (active); in assay [3], 228% (active). Further, in assay [4], the result was inactive.

`CCn1c(CC(=O)Nc2ccccc2)nnc1SCC(=O)Nc1nncs1`: the result in assay [1], in assay [2], in assay [3] and in assay [4] was inactive.

As to `CCC(O)C1CCN(Cc2cn(Cc3ccccc3)nc2-c2cc3ccccc3o2)CC1` (configuration not stated), in assay [1], the activation was 170% (active). For the same compound, the potentiation was 75% (active) in assay [2] and 230% (active) in assay [3]. The outcome in assay [4] was inactive.

As for `Cc1ccc(OCC(=O)NNC(=O)C(=O)NC(C)(C)C)cc1`, the activation in assay [1] was 170% (active). In addition, the figures for the potentiation in assay [2] and in assay [3] were 43% (active) and 176% (active), respectively. The outcome in assay [4] was inactive.

Turning to `CC1Cc2ccccc2N1C(=S)NC(=O)c1ccc(Cl)cc1Cl` (configuration not stated), in assay [1], the activation was 214% (active). Further, the potentiation was 91.5% (active) in assay [2] and 248% (active) in assay [3]. Besides, in assay [4], the outcome was inactive.

Regarding `COc1ccc(NC(=S)NC(=O)c2ccccc2Cl)cc1`, the outcome in assay [1], in assay [2], in assay [3] and in assay [4] was inactive.

Consider `CCCN(CCC)CCNC(=O)Cn1cnc2sc(C)c(S(=O)(=O)N3CCOCC3)c2c1=O`, for which the outcome in assay [1], in assay [2], in assay [3] and in assay [4] was inactive.

Regarding `CC(Oc1ccc(Br)cc1)C(=O)N1CCC(C(N)=O)CC1` (configuration not stated), the outcome in assay [1], in assay [2], in assay [3] and in assay [4] was inactive.

For the compound `Cc1ccccc1Cn1c(O)c(N=NC(=S)Nc2ccccc2F)c2ccccc21`, the result in assay [1], in assay [3] and in assay [4] was inactive. Besides, in assay [2], the potentiation is 36% (active).

`CCC1(c2ccccc2)NC(=S)N(c2ccc(C)c(C)c2)N1` (configuration not stated): the activation in assay [1] was 542% (active). Further, the potentiation is 271% (active) in assay [2] and 572% (active) in assay [3]. Besides, the result in assay [4] was inactive.

`O=C(Nc1nnc(-c2ccc3c(c2)CCCC3)o1)c1ccccc1Cl`: in assay [1], the activation was 184% (active). The potentiation in assay [2] was 83% (active); in assay [3], 267% (active). For the same compound, the outcome in assay [4] was inactive.

Consider `O=C(CCC(=O)N1CCOc2ccc(Cl)cc21)NCCCN1CCN(c2ccccc2F)CC1`, for which the result in assay [1], in assay [2], in assay [3] and in assay [4] was inactive.

Turning to `C=C1CCN(c2ccc(C(=O)NCc3ccc(C)cc3)cc2[N+](=O)[O-])CC1`, the activation in assay [1] is 164% (active). In addition, the potentiation in assay [2] was 19.5% (active). Besides, the result in assay [3] and in assay [4] was inactive.

Regarding `Cc1ccc(S(=O)(=O)N(C)c2nc3ccccc3[nH]c2=S)cc1`, the outcome in assay [1] and in assay [4] was inactive. Besides, the potentiation in assay [2] was 42.5% (active); in assay [3] it was 197% (active).

With `O=c1[nH]cc(S(=O)(=O)c2ccccc2)[nH]1`, the result in assay [1], in assay [2], in assay [3] and in assay [4] was inactive.

In the case of `O=C(NC(=S)N(CCc1ccccc1)CCc1ccccc1)c1ccco1`, in assay [1], the activation is 408% (active). Further, the potentiation in assay [2] is 364% (active); in assay [3], 560% (active). In addition, the result in assay [4] was inactive.

On to `O=C(Cc1cccs1)N=Nc1c(O)[nH]c2ccc(Br)cc12`, for which the result in assay [1], in assay [2], in assay [3] and in assay [4] was inactive.

Turning to `Cc1ccc(OCC(=O)NNC(=S)NC(=O)c2cccs2)c(C)c1`, the activation in assay [1] is 195% (active). Further, the potentiation in assay [2] was 76.5% (active); in assay [3], 238% (active). In addition, the outcome in assay [4] was inactive.

For the compound `O=C(NC(=S)N1CCN(c2nc(-c3ccccc3)cs2)CC1)c1cncc(Br)c1`, the activation in assay [1] is 384% (active). Also, the figures for the potentiation in assay [2] and in assay [3] were 223% (active) and 505% (active), respectively. For the same compound, in assay [4], the result was inactive.

As for `COc1ccc(OCc2cc(C(=O)N(C)CC3CCCCO3)no2)c(Cl)c1` (configuration not stated), the outcome in assay [1], in assay [3] and in assay [4] was inactive. Also, the potentiation in assay [2] was 17.5% (active).

The values above are taken from PubChem BioAssay.
